In ChEMBL document CHEMBL3758086, “Inhibitory effect of phenothiazine- and phenoxazine-derived chloroacetamides on Leishmania major growth and Trypanosoma brucei trypanothione reductase” (Eur J Med Chem, 2016) one finds IC50, inhibition and TDI data, which are given here for 26 compounds.

Test [1] deals with Leishmania major. Briefly: Antileishmanial activity against promastigote stage of Leishmania major assessed as inhibition of parasite proliferation after 48 hrs by Alamar Blue assay. It counts as functional, organism-based.
Test [2] deals with K562. Briefly: Cytotoxicity against human K562 cells assessed as cell growth inhibition after 48 hrs by Neubauer counting chamber analysis. In kind it is cell-based. The conditions noted are these: K562, 48 h.
Test [3] addresses Trypanothione reductase (Trypanosoma brucei brucei) (UniProt P39051). Briefly: Reversible inhibition of recombinant Trypanosoma brucei trypanothione reductase.
Test [4] shares this target. The conditions noted are these: 50 uM.
Test [5] has the same target. Briefly: Inhibition of recombinant Trypanosoma brucei trypanothione reductase at 100 uM in presence of NADPH, trypanothione disulphide. The method, boiled down: (§1)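 T. brucei TR (1 µM) preincubated at 25 °C in 200 µL TR assay buffer with 400 µM NADPH and compound (25, 50 or 100 µM) or DMSO (5%). At 10, 30, 60, 120 and 180 min, a 5 µL aliquot went into a 1 mL standard assay with 100 µM NADPH, started with 100 µM trypanothione disulfide. Absorbance decrease at 340 nm followed at 25 °C.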

Test [6] concerns the target T1, Tryparedoxin peroxidase (Trypanosoma brucei) (UniProt Q9GU47).
T1 sequence (whole entry): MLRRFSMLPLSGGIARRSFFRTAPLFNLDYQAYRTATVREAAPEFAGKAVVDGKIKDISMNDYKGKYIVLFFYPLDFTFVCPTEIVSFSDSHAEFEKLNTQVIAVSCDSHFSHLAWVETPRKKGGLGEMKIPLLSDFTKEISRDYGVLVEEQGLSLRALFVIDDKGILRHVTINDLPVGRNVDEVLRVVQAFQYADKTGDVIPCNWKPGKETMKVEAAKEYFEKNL
The experiment in a line: Time dependent inhibition of Trypanosoma brucei tryparedoxin peroxidase preincubated for 10 mins in presence of NADPH, tryparedoxin, T(SH)2 followed by addition of hydrogen peroxide. The method, boiled down: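 Peroxidase cascade mixture of NADPH, T. brucei TR, tryparedoxin, peroxidase, T(SH)2 and inhibitor incubated 10 min, then reaction started with H2O2.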

Test [7] has as its target Trypanothione reductase (Trypanosoma brucei brucei) (UniProt P39051). Briefly: Inhibition of recombinant Trypanosoma brucei trypanothione reductase at 25 uM in presence of NADPH, trypanothione disulphide. The method, boiled down:
as §1

Active and inactive are the calls of the source. The calls are words filed in the database; no cut-off is given here.

Chain of Trypanothione reductase (Trypanosoma brucei brucei) (P39051 whole entry, looked up): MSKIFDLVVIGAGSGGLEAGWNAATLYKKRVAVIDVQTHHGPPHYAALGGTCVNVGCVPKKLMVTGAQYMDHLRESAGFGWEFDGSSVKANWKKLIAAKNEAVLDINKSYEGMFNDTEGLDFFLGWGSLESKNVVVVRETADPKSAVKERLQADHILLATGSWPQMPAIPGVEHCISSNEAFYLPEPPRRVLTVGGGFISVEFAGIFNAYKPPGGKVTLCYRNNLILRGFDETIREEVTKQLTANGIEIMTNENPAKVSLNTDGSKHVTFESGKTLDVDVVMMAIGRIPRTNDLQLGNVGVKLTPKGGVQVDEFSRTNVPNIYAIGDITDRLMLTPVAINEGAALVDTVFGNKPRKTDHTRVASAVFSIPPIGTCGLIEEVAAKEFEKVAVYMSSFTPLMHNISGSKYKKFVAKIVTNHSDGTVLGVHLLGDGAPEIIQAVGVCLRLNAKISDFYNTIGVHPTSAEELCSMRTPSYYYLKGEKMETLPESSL

As to `CCCCCCCCCCCCCCCCOP(=O)([O-])OCC[N+](C)(C)C` [MILTEFOSINE], the IC50 in test [1] turned out to be 36 µM.

Consider `O=C(CCCCl)N1c2ccccc2Oc2ccc(Cl)cc21`, for which the IC50 in test [2] is over 90 µM; in test [1], over 100 µM. The inhibition entry in test [3] was “inactive”.

For the compound `O=C(CCl)N1c2ccccc2CCc2ccccc21`, the IC50 in test [2] is 4.8 µM; in test [1], 43.3 µM. Besides, the inhibition result in test [3] was “inactive”.

Take `CC(Cl)C(=O)N1c2ccccc2Oc2ccccc21` (centres undefined): the IC50 in test [2] is over 30 µM; in test [1], over 100 µM. In test [3], the inhibition result was “inactive”.

Consider `O=C(C(Cl)CCl)N1c2ccccc2Oc2ccccc21` (centres undefined), for which the inhibition result in test [3] was “inactive”. Moreover, the IC50 in test [1] was found to be 9.6 µM.

`O=C(CCCl)N1c2ccccc2Oc2ccc(Cl)cc21`: the IC50 stood at 10.2 µM in test [2] and 15.7 µM in test [1]. The inhibition result in test [3] was “inactive”.

Turning to `ClCCN1c2ccccc2Oc2ccc(Cl)cc21`, the inhibition result in test [3] is “inactive”. Besides, the IC50 in test [1] is over 100 µM.

On to `O=C(CCl)N1c2ccccc2Sc2ccc(Cl)cc21`, for which the concentration for half-maximal inhibition (IC50) came to 3.2 µM in test [2] and 10.4 µM in test [1]. Further, the inhibition result in test [3] was “inactive”.

In the case of `N=C(N)c1ccc(OCCCCCOc2ccc(C(=N)N)cc2)cc1`, the IC50 in test [1] worked out at 84 µM.

On to `O=C(CCl)N1c2ccccc2Oc2ccc(Cl)cc21`, for which the IC50 is 3 µM in test [2] and 7.6 µM in test [1]. Besides, the inhibition entry in test [3] and in test [4] was “inactive” throughout.

As to `NC[C@@H]1O[C@H](O[C@H]2[C@@H](O)[C@H](O[C@@H]3[C@@H](O)[C@H](N)C[C@H](N)[C@H]3O[C@H]3O[C@H](CO)[C@@H](O)[C@H](O)[C@H]3N)O[C@@H]2CO)[C@H](N)[C@@H](O)[C@@H]1O` [PAROMOMYCIN], the IC50 in test [1] is over 100 µM.

As for `O=C(CBr)N1c2ccccc2Oc2ccc(Cl)cc21`, the results for the half-inhibitory concentration (IC50) in test [2] and in test [1] were 6.15 µM and over 100 µM, respectively. Also, the inhibition result in test [3] was “inactive”.

Turning to `O=C(CCl)n1c2ccccc2c2ccccc21`, the IC50 was 6.44 µM in test [2] and over 100 µM in test [1]. Moreover, the inhibition entry in test [3] is “inactive”.

For the compound `C[C@@H]1[C@H](O)[C@@H](C)/C=C/C=C/C=C/C=C/C=C/C=C/C=C/[C@H](O[C@@H]2O[C@H](C)[C@@H](O)[C@H](N)[C@@H]2O)C[C@@H]2O[C@](O)(C[C@@H](O)C[C@@H](O)[C@H](O)CC[C@@H](O)C[C@@H](O)CC(=O)O[C@H]1C)C[C@H](O)[C@H]2C(=O)O` [AMPHOTERICIN B], the concentration for half-maximal inhibition (IC50) in test [1] worked out at 0.33 µM.

Consider `CC(=O)N1c2ccccc2Oc2ccc(Cl)cc21`, for which the figures for the IC50 in test [2] and in test [1] were over 30 µM and over 100 µM, respectively. The inhibition entry in test [5] and in test [3] was “inactive” in each case.

For the compound `O=C(CCl)N1c2ccccc2COc2ccc(Cl)cc21`, the values for the IC50 in test [2] and in test [1] were 3.3 µM and 7.2 µM, respectively. Also, in test [6], the TDI entry is “inactive”. Besides, the inhibition result in test [3] was “inactive”.

On to `O=C(CCl)N(c1ccccc1)c1cccc(Cl)c1`, for which the inhibition result in test [3] is “inactive”. Also, the IC50 in test [1] is 40.3 µM.

In the case of `O=C(CCl)N1c2cc(Cl)ccc2Oc2ccc(Cl)cc21`, the IC50 worked out at 2.03 µM in test [2] and 9.5 µM in test [1]. In test [3], the inhibition entry is “inactive”.

On to `N#CCC(=O)N1c2ccccc2Oc2ccccc21`, for which the IC50 in test [2] was 23 µM; in test [1], over 100 µM. In test [3], the inhibition entry is “inactive”.

With `O=C(CCCl)N1c2ccccc2Oc2ccccc21`, the figures for the IC50 in test [2] and in test [1] were 15.2 µM and 39.1 µM, respectively. Also, in test [3], the inhibition entry is “inactive”.

As to `O=C(C(Cl)Cl)N1c2ccccc2Oc2ccccc21`, the IC50 in test [2] is over 30 µM; in test [1] it was 82 µM. For the same compound, the inhibition entry in test [3] was “inactive”.

As to `O=C(CCl)N1c2ccccc2Sc2ccccc21`, the IC50 in test [2] is 5 µM; in test [1] it was 9.3 µM. For the same compound, the TDI entry in test [6] is “inactive”. Also, the inhibition result in test [3] was “inactive”.

With `O=C(CCl)N1c2ccccc2Oc2ccc(C(F)(F)F)cc21`, the inhibition entry in test [3] was “inactive”. The IC50 in test [1] amounted to 9.6 µM.

In the case of `Clc1ccc2c(c1)Nc1ccccc1O2`, the inhibition entry in test [3] and in test [7] was “inactive” throughout. Moreover, in test [1], the IC50 was 69.2 µM.

Turning to `O=C(CCl)N1c2ccccc2C=Cc2ccccc21`, the half-inhibitory concentration (IC50) is 6.2 µM in test [2] and 48.1 µM in test [1]. The inhibition entry in test [3] is “inactive”.

As for `O=C(CCl)Nc1cc(Cl)ccc1Oc1ccccc1`, the inhibition entry in test [3] was “inactive”. In addition, in test [1], the IC50 came to 42.6 µM.
